These results are taken from ChEMBL document CHEMBL4513216, “Probing the Open Global Health Chemical Diversity Library for Multistage-Active Starting Points for Next-Generation Antimalarials” (ACS Infect Dis, 2020).

SMILES strings stand for the structures.

A short description of this data set: Toxicity liver stage against HepG2, at 10uM. It is filed as cell-based. Details: test concentration 10 uM, cell line HepG2-A16-CD81EGFP. As to conditions: human, HepG2-A16-CD81EGFP cells; read-out: INHIBITION
In a few lines:
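Uninfected HepG2-A16-CD81EGFP cells, 3 × 10^3 per well, 1536-well, plated on prespotted compound at 10 μM final, parasite-free screening media added to match infected plates; puromycin 10 μM positive, DMSO 0.5% negative; run in parallel with 48 h PbLuc assay at 37 °C, 5% CO2; viability by CellTiter-Glo luminescence, normalized to controls.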
With `CC(C)(C)CN1CCN2C(=O)N(C3CCCCC3)C[C@H]2C1`, the cytotoxicity at 10 µM amounted to 4.91%. In the case of `CC1CCN(c2cc(-n3cnc(C(=O)N4CCSCC4)c3)ncn2)CC1`, the cytotoxicity at 10 µM came to 0.668%.

For `CC(=O)N1CC2(CCN(C(=O)c3ccc4c(c3)OCCO4)CC2)C1`, the cytotoxicity at 10 µM was -11.8%. Regarding `CC(=O)N1CCOCC2(CCCNC2)C1` (configuration not stated), the cytotoxicity at 10 µM stood at 0.081%. Take `O=C(C1CCOCC1)N1CCO[C@H]2[C@H](OCC3CC3)CC[C@@H]21`: the cytotoxicity at 10 µM was determined as 2.61%.

In the case of `Cc1nc(N2CCOCC2)nc2c1CCN(C(=O)C1CCCCC1)CC2`, the cytotoxicity at 10 µM is -0.152%. Then `CNc1nc2c(s1)C(c1ccc(F)cc1Cl)CC(=O)N2` (configuration not stated), with 4.12%; and `CO[C@H]1CCN(c2ncccn2)[C@H]1Cc1ccccc1`, with -12.9%; and `Cc1ccccc1N1CC(c2nnc(N)s2)CC1=O` (configuration not stated), with -0.411%. In the case of `O=C1CCOC[C@]2(CN(Cc3ccccc3)C[C@H]2c2cccc(F)c2)N1`, the cytotoxicity at 10 µM was -0.0186%.

For `COc1ccc(C2CN(c3nc(C)cc(C)n3)CCN2C(C)=O)cc1` (configuration not stated), the cytotoxicity at 10 µM amounted to 2.06%. As to `CCn1nc(C)c(CN(CCCN(C)C)Cc2ccccn2)c1C`, the cytotoxicity at 10 µM was 1.62%. With `NC(=O)c1ccccc1Oc1cnc(C2CCCN2)cn1` (configuration not stated), the cytotoxicity at 10 µM worked out at 0.288%. To `O=C(c1cnccn1)N1CCCC(Cc2cncc3ccccc23)C1` (configuration not stated) belongs -31.4%. For `c1ccc(-c2cc(CNCCCN3CCCCC3)c3nnnn3c2)cc1`, the cytotoxicity at 10 µM is -30.6%.

Regarding `Cc1cc(C(N)=O)nc(C2(C)CCCN2Cc2cnn(C)c2C)n1` (configuration not stated), the cytotoxicity at 10 µM is -20.6%. To `CC(C)NC(=O)C1CCc2nnc(CNC(=O)C3CC3)n21` (configuration not stated) belongs 4.9%; to `Cc1cc(CC(=O)N2CCc3cc(Br)sc3C2)n[nH]1`, 10.2%; to `CC(Cn1cccn1)NCc1cccc(C#N)c1` (configuration not stated), 5.19%.

On to `CCC(CC)(CN)NC(C)c1ccccc1` (configuration not stated), for which the cytotoxicity at 10 µM is 4.02%.

For `c1cnc2nc(N3CCc4c(ncn4C4CC4)C3)ccc2n1`, the cytotoxicity at 10 µM is 6.47%. Then `CC(NC(=O)N1CCNC(=O)CC1)c1c(F)cccc1Cl` (configuration not stated), with -1.66%; and `COCCCN(C)C(=O)c1nnn(-c2ccccc2Cl)c1C`, with 9.38%; and `COCCCN(Cc1ccncc1)c1ncc(C#N)cc1Cl`, with 4.98%. To `CC(C)(C)CN(CCC#N)C(=O)c1cccc(CN2CCCC2)c1` belongs 0.234%. Then `O=C(c1cccc(F)c1)N(CCCO)S(=O)(=O)c1cccs1`, with 3.51%. Turning to `CN(C1CCCCC1)S(=O)(=O)N1CCN(Cc2ccon2)CC1`, the cytotoxicity at 10 µM is 6.75%.

With `O=C(Cn1ccc(-c2ccccc2)n1)N1CCN(C(=O)C2CC2)CC1`, the cytotoxicity at 10 µM is -6.58%. For `Cc1nn(C)c2ncc(NC(=O)N3CCNC(=O)C3)cc12`, the cytotoxicity at 10 µM is -5.81%. In the case of `CSC1(CNC(=O)c2ccn(-c3ccccc3F)n2)CCOCC1`, the cytotoxicity at 10 µM is 0.243%. `O=C(c1cccc(NCc2cccc(F)c2)c1)N1CCC(O)CC1`: the cytotoxicity at 10 µM was 5.84%. Then `CCCc1csc(-c2ccc(S(C)(=O)=O)cc2)n1`, with -2.69%; and `COC(=O)C(C)N(Cc1cc(=O)n(C)c(=O)n1C)C1CC1` (configuration not stated), with -0.719%; and `O=C(NCC1CC(=O)N(CCc2ccccc2)C1)c1ccon1` (configuration not stated), with -5.22%. To `CC(C)(C)OC(=O)NCC1CCN(C(=O)c2ccccc2O)CC1` belongs 8.53%; to `Cc1cc(NCCn2cccn2)n2ncnc2n1`, -2.27%; to `Cc1nc(C2CCCN(C(=O)c3cnc(C)s3)C2)no1` (configuration not stated), 4.31%. To `CN(CC(=O)Nc1cc(CC2CCCCC2)n[nH]1)S(C)(=O)=O` belongs 3.44%. Take `COc1cc2c(nn1)CCN(CC(O)COc1ccc(C#N)cc1)C2` (configuration not stated): the cytotoxicity at 10 µM was -2.19%. As for `CCC(NC(=O)Nc1cc(F)c(OC)c(F)c1)c1noc(C)n1` (configuration not stated), the cytotoxicity at 10 µM is -0.177%.

In the case of `CCC(CNS(N)(=O)=O)Oc1ccccc1F` (configuration not stated), the cytotoxicity at 10 µM stood at 3.01%. For the compound `O=C(COc1ccc2c(c1)CCC2)N1CCCC1c1ccc[nH]1` (configuration not stated), the cytotoxicity at 10 µM was determined as 6.54%. Then `CC(C)Oc1ccccc1CNC(=O)c1[nH]ncc1Br`, with 17.5%; and `COc1cc(C)c(C(C)Nc2ncc(C(N)=O)cc2Cl)cc1OC` (configuration not stated), with 2.76%; and `O=C(Nc1ccccc1F)C1CSCN1C(=O)CCc1ccco1` (configuration not stated), with -4.31%. To `O=C1CN(Cc2nnc(-c3ccccc3Br)o2)CCN1` belongs 9.35%. To `Cc1cccc(S(=O)(=O)NCC(C)N2CCN(C)CC2)c1Cl` (configuration not stated) belongs -4.52%; to `CCN1CCN(S(=O)(=O)N2CCC(OC)CC2)[C@H]2CS(=O)(=O)C[C@H]21`, -1.6%; to `Cc1nc(CN2CCC(c3cc(N4CCCC4)ncn3)CC2)cs1`, -159%. Consider `CCC1CN(C(=O)c2ccc(O)c(C)c2)CCN1C(C)C` (configuration not stated), for which the cytotoxicity at 10 µM worked out at 1.68%. Then `O=C(O)C1(Cc2cccc(Cl)c2)CCCN(c2ncnc3[nH]ccc23)C1` (configuration not stated), with 3.63%. To `CC(CCn1cccn1)N1CCC(n2cc(C(C)(C)N)nn2)CC1` (configuration not stated) belongs -4.78%; to `COCc1nc(CN2CC(Cc3ccccc3)CC2=O)no1` (configuration not stated), -12.8%; to `COc1nccc(N2CC[C@H](N3CCOCC3)[C@H](CCCO)C2)c1C#N`, -148%.

For the compound `COc1cc(F)c(CN2CC[C@@](O)(C3CC3)[C@H](C)C2)cc1OC`, the cytotoxicity at 10 µM is 0.0489%. Turning to `CCCN1CCCC2(CCN(S(=O)(=O)N3CCC(OC)CC3)C2)C1=O` (configuration not stated), the cytotoxicity at 10 µM came out at 1.48%. Then `COCC(=O)N1CCC(Oc2cccc(C)c2)CC1`, with -4.25%. Then `CC(Cn1ccnc1)NCc1nncn1C1CCCCC1` (configuration not stated), with -4.54%; and `Cc1nc[nH]c1CN1CCCC(CNC(=O)c2ccncn2)C1` (configuration not stated), with -0.334%; and `CC(C)c1cnc(N2C[C@H](CO)C[C@H](CN3CCOCC3)C2)nc1`, with -7.45%. Consider `CCOCCn1nc(C)cc1C(=O)N1C[C@@H](C)[C@](O)(C2CC2)C1`, for which the cytotoxicity at 10 µM is -3.9%. In the case of `Cc1cccc(CN2CCN(C(=O)[C@@H]3CSCN3C)CC2)c1`, the cytotoxicity at 10 µM was -8.56%. In the case of `CN(C)CC(C)(C)Cn1cnc(-c2ccccc2)c1-c1cccc(O)c1`, the cytotoxicity at 10 µM is -5.53%. To `O=C(NCCCc1ccccn1)c1cn(CCN2CCNCC2)nn1` belongs -3.54%; to `CCN1CCN(C[C@@H]2CN(c3ncc(Cl)cc3Cl)C[C@@H]2CO)CC1`, -6%. On to `COc1ccc(NC(=O)CCN2CC=C(c3cnn(C)c3)CC2)cc1Cl`, for which the cytotoxicity at 10 µM stood at 6.64%. Take `O=c1[nH]c(NC2CCCC2)nc2nccc(-c3ccco3)c12`: the cytotoxicity at 10 µM worked out at 0.74%. Then `Cc1ccc(N2CCN(C(=O)COc3ncccn3)CC2)nn1`, with -0.233%. As to `Cc1ccsc1C(CNC(=O)c1cc(=O)c2ccccc2[nH]1)N(C)C` (configuration not stated), the cytotoxicity at 10 µM was -2.89%. With `COc1ccc(OCc2nc(C(=O)N3CC[C@H](O)[C@@H](O)C3)co2)cc1`, the cytotoxicity at 10 µM was -5.42%. Take `CC(C)Oc1ccc(CNC(=O)CCN2C(=O)CCC2=O)cc1F`: the cytotoxicity at 10 µM was -7.27%.

`CC(C)c1noc(C(C)N2CCN(CCCN3CCCC3=O)CC2)n1` (configuration not stated): the cytotoxicity at 10 µM was -14.3%. Then `Cc1cc(CNc2ccccc2Cl)no1`, with -7.77%; and `CCN(CC)C(=O)Cn1ccc2cc(NC(C)=O)ccc21`, with -10.2%; and `Cc1noc(C)c1C(=O)NCC(c1ccsc1)N(C)C` (configuration not stated), with -14.2%. Then `CCOc1c(Br)cc(/C=C/c2ncc(C(=O)O)s2)cc1OC`, with -1.26%. With `CC(O)CN1CCC(CNCc2cccc(C(=O)N(C)C)c2)CC1` (configuration not stated), the cytotoxicity at 10 µM is -12.8%. As to `Cc1cc(C)n(CC2CN(Cc3noc(C4CC4)n3)CCO2)n1` (configuration not stated), the cytotoxicity at 10 µM was 2.79%. On to `Cn1cnnc1C1CCCN(C(=O)COc2ccccc2Cl)C1` (configuration not stated), for which the cytotoxicity at 10 µM was -14.2%. To `Cc1cc(CN(C)C(=O)NC2CCC(O)CC2)no1` (configuration not stated) belongs -0.252%; to `Cc1cc(CN(C)C(=O)NC2CCCC2)no1`, -5.85%; to `O=C(Nc1ccccn1)N(CCO)Cc1ccsc1`, 2.12%. Consider `Cc1ccc(-c2ncc(C(=O)NCCS(N)(=O)=O)s2)c(C)c1`, for which the cytotoxicity at 10 µM was -10.7%. With `O=C(CCCOc1ccc(F)cc1)N1CCCC(n2cccn2)C1` (configuration not stated), the cytotoxicity at 10 µM came out at 4.23%. Then `C[C@@H]1CN(Cc2ccccn2)C[C@]12CCN(Cc1cccnc1)C2=O`, with -4.54%. On to `c1cncc(O[C@H]2CC[C@H]3[C@H]2OCCN3C2CCCC2)c1`, for which the cytotoxicity at 10 µM is -6.05%.

For `Cc1nc(CN2CCC3(CCCN(Cc4ccncc4)C3)C2=O)cs1` (configuration not stated), the cytotoxicity at 10 µM is 1.38%. As for `O=c1ccc2c(n1Cc1ccncc1)CCN(Cc1ccoc1)CC2`, the cytotoxicity at 10 µM was -149%. For the compound `O=C1Nc2ccccc2C12CCN(Cc1ccccn1)CC2`, the cytotoxicity at 10 µM is -3.45%. For `Cc1cccc(C(=O)N2C[C@@H]3CCN(C(C)C)C[C@@H]3C2)c1`, the cytotoxicity at 10 µM was -2.16%. `Cn1cccc1C(=O)NCc1cn2c(n1)CN(Cc1ccccn1)CC2`: the cytotoxicity at 10 µM was -115%. Turning to `CCS(=O)(=O)N1C[C@@H]2CN(Cc3ccco3)CCO[C@@H]2C1`, the cytotoxicity at 10 µM was -122%. Turning to `Cc1cnc(C(=O)N2CCC3(CCN(Cc4ccccn4)C3=O)C2)cn1` (configuration not stated), the cytotoxicity at 10 µM is -140%. Take `CCCN1C[C@@H]2CC[C@H]1CN(Cc1cccc(O)c1)C2`: the cytotoxicity at 10 µM was -122%. On to `Cn1cc(-n2cc3nc(N4CCOCC4)[nH]cc-3c2=O)cn1`, for which the cytotoxicity at 10 µM was found to be 7.36%. To `COCCN1C(=O)[C@@H]2CC[C@H]1CN(c1nccc(C)n1)C2` belongs 9.73%; to `CS(=O)(=O)CCC(=O)N1C[C@H]2CC[C@@H](C1)N(Cc1ccccc1)C2=O`, -0.0119%.
